{"source": "paper PMC3263504", "about": "(Cell Death and Differentiation, 2011)", "key": {"GST-Dom3": {"tested_on": "GST-Dom3", "test": "GST pull-down of full-length 3xFLAG-Bcl-2 proteins from COS-1 lysates", "assay_type": "binding, mouse", "conditions": "lysates of transfected COS-1 cells, result in words", "summary_of_the_method": "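Lysates (200 μg) of COS-1 cells transiently transfected with 3xFLAG-Bcl-2, K/D mutant or empty vector, incubated with purified GST-Dom3 (IP3R1 a.a. 923–1581, E. coli BL21(DE3)-expressed, PBS-dialyzed). Beads washed four times in 150 mM NaCl buffer without BSA, eluted in LDS 3 min at 95°C. Anti-FLAG western blot; bands quantified, normalized to GST binding; at least five independent experiments.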"}, "IP3R": {"tested_on": "IP3R", "test": "Unidirectional 45Ca2+-flux assay in saponin-permeabilized MEF cells", "assay_type": "cell-based, mouse", "conditions": "for effect of alanine mutation on the inhibitory action of BH4-Bcl-2 on IICR: 60 μM mutant peptide, result in words; for effect on IICR (dose-response): 3 μM IP3, result in words", "summary_of_the_method": "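MEF cells at 30°C permeabilized 10 min with 20 µg/ml saponin (imidazole-KCl, pH 6.8, 1 mM ATP, 1 mM EGTA). Stores loaded 45 min with 150 nM free 45Ca2+, 5 mM ATP, 10 mM NaN3. Efflux medium contained 1 mM EGTA and 4 μM thapsigargin, changed every 2 min. Peptides (alanine mutants 60 μM) added 4 min before IP3 (3 μM, 2 min, after 10 min efflux). Residual Ca2+ released with 2% SDS; read-out fractional loss (%/2 min).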"}, "GST-Dom3 IP3R1": {"molecular_target": "GST-Dom3 IP3R1 (Mus musculus, UniProt P11881)", "sequence (P11881 923-1581)": "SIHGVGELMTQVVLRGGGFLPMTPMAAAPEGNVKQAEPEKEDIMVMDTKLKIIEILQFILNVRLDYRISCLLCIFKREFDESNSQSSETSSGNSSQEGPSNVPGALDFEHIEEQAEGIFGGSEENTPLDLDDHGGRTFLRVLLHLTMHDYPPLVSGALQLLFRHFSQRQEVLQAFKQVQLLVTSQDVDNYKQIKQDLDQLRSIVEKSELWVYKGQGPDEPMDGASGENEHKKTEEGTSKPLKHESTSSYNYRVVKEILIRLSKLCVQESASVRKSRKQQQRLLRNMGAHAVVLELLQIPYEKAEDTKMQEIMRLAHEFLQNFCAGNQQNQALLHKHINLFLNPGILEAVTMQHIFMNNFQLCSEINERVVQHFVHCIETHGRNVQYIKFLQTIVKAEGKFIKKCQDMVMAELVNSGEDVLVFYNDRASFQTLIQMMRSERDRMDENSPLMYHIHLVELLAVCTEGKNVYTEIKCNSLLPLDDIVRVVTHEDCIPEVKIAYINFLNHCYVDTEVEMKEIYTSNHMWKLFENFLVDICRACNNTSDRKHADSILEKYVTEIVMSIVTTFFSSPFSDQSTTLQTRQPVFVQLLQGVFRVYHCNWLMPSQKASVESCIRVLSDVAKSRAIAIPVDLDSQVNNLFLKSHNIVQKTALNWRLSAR", "test": "SPR, GST-Dom3 of IP3R1 on immobilized biotinylated BH4 peptides", "assay_type": "binding", "conditions": "association phase, corrected for scrambled peptide, result in words", "summary_of_the_method": "(§1)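 SPR at 25°C. Biotinylated BH4 peptides (200 ng, 58.2 pmol, >80% pure) immobilized on a streptavidin chip in PBS/0.005% P20, pH 7.0. Analyte was GST-Dom3 or parental GST in PBS, 30 μl/min, several concentrations in random order; response in RU. Scrambled-peptide reference cell subtracted. Regeneration with 25 mM NaOH/0.002% SDS. At least three independent chips.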"}, "GST": {"tested_on": "GST", "test": "SPR, parental GST", "assay_type": "binding", "conditions": "GST up to 40 μM, result in words", "summary_of_the_method": "as §1"}, "C6 glioma cells [1]": {"tested_on": "C6 glioma cells", "test": "PAC-1-induced apoptosis in C6 glioma cells", "assay_type": "cell-based, rat", "conditions": "PAC-1 150 μM, 6 h", "summary_of_the_method": "(§2)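 C6 glioma monolayers in situ electroporated (100 V peak-to-peak, 500 µm electrode gap, low-conductivity sorbitol buffer) with 100 μM DTR and 20 μM peptide. Trigger applied in medium for 6 h: STS 2 μM or PAC-1 150 µM. Apoptosis stained with FITC-VAD-FMK (10 μM, 40 min, 37°C), PFA-fixed, DAPI. Five images inside and five outside the electroporated area; AI inside relative to outside, then vs vehicle (100%).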"}, "C6 glioma cells [2]": {"tested_on": "C6 glioma cells", "test": "Staurosporine-induced apoptosis in C6 glioma cells", "assay_type": "cell-based, rat", "conditions": "6 h, result in words", "summary_of_the_method": "as §2"}, "[3]": {"molecular_target": "GST-Dom3 IP3R3 (a.a. 910–1427) (rat, UniProt Q63269 910-1427)", "sequence (Q63269 910-1427)": "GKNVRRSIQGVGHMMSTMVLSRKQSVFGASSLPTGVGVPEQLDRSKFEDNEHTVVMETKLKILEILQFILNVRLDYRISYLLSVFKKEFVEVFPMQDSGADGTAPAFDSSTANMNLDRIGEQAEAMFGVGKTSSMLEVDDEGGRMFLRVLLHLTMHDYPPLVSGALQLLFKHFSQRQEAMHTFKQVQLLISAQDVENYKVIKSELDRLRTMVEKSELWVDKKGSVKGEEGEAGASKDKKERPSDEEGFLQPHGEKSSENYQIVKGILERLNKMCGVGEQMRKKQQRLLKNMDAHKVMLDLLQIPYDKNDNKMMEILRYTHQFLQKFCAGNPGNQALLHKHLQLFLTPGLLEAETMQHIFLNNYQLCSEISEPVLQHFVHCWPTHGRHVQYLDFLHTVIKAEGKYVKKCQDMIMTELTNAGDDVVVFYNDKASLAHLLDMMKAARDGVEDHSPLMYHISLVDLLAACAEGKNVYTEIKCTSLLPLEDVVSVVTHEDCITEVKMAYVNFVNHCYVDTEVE", "test": "SPR"}, "[4]": {"molecular_target": "GST-Dom3 IP3R2 (a.a. 913–1562) (mouse, UniProt Q9Z329 913-1562)", "sequence (Q9Z329 913-1562)": "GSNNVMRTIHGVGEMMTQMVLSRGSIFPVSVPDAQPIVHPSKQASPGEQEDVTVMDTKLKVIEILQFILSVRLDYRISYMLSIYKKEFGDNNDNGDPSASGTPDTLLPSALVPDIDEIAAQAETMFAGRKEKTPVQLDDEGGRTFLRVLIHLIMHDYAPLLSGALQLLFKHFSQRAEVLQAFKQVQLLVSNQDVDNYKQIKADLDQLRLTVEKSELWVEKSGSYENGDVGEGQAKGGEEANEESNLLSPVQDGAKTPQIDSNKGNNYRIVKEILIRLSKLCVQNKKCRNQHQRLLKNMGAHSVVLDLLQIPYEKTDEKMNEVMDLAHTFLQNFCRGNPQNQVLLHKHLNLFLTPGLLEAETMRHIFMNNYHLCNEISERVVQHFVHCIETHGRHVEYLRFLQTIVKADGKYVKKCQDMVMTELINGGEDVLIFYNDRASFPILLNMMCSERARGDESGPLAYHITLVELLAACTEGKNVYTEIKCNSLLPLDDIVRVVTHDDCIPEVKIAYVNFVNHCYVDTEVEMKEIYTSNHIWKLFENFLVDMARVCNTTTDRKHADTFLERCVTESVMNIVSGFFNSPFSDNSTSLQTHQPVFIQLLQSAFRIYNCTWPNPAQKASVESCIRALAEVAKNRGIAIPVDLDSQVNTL", "test": "SPR"}, "[5]": {"molecular_target": "GST-Dom3 (a.a. 923–1581 of IP3R1) (mouse, UniProt P11881 923-1581)", "sequence (P11881 923-1581)": "as the sequence (P11881 923-1581) above", "test": "SPR"}}, "note": "No end group written: not given here. *: point of attachment. Biotin = O=C1N[C@H]2[C@H](CS[C@H]2CCCCC(=O)*)N1"}
{"molecule": "3xFLAG-Bcl-2 K/D: full-length 3xFLAG-Bcl-2 with Lys17 mutated into Asp, expressed in COS-1 cells", "values": [{"measurement": "binding to GST-Dom3 compared with wild-type 3xFLAG-Bcl-2", "setting": "GST-Dom3", "result": "severely compromised"}]}
{"molecule": "H20A (RTGYDNREIVMKYIAYKLSQRGYEW)", "values": [{"measurement": "effect of alanine mutation on the inhibitory action of BH4-Bcl-2 on IICR", "setting": "IP3R", "result": "largest effect on the inhibitory action"}]}
{"molecule": "Biotin-MSQSNRELVVKFLSYKLSQKGYSW [biotin-BH4-Bcl-Xl D/K]", "values": [{"measurement": "specific binding of GST-Dom3 (resonance units)", "setting": "GST-Dom3 IP3R1", "result": "able to bind GST-Dom3"}]}
{"molecule": "RTGYANAEIVMKYIAEKLSAAGKEW [BH4-Bcl-2BIND, reference compound]", "values": [{"measurement": "effect on IICR (dose-response)", "setting": "IP3R", "result": "did not inhibit IICR"}]}
{"molecule": "K17A (RTGYDNREIVMAYIHYKLSQRGYEW)", "values": [{"measurement": "effect of alanine mutation on the inhibitory action of BH4-Bcl-2 on IICR", "setting": "IP3R", "result": "largest effect on the inhibitory action"}]}
{"molecule": "Y21A (RTGYDNREIVMKYIHAKLSQRGYEW)", "values": [{"measurement": "effect of alanine mutation on the inhibitory action of BH4-Bcl-2 on IICR", "setting": "IP3R", "result": "largest effect on the inhibitory action"}]}
{"molecule": "Biotin-MSQSNRELVVDFLSYKLSQKGYSW [biotin-BH4-Bcl-Xl]", "values": [{"measurement": "binding of GST (control)", "setting": "GST", "result": "bound to neither"}]}
{"molecule": "C=CCc1cccc(/C=N/NC(=O)CN2CCN(Cc3ccccc3)CC2)c1O", "note": "[PAC-1]", "values": [{"measurement": "apoptosis, share of the cell population", "setting": "C6 glioma cells [1]", "result": "~15", "unit": "%"}]}
{"molecule": "RTGYDNREIVMKYIHYKLSQRGYEW [BH4-Bcl-2 K/D]", "values": [{"measurement": "effect on IICR (dose-response)", "setting": "IP3R", "result": "largely ineffective"}]}
{"molecule": "Biotin-RTGYANAEIVMKYIAEKLSAAGKEW [biotin-BH4-Bcl-2BIND, reference compound]", "values": [{"measurement": "specific binding of GST-Dom3 (resonance units)", "setting": "GST-Dom3 IP3R1", "result": "did not specifically bind"}]}
{"molecule": "WYEKQRSLHGIMYYVIEDRNTKGYR [BH4-Bcl-2SCR, reference compound]", "values": [{"measurement": "effect on IICR (dose-response)", "setting": "IP3R", "result": "did not inhibit IICR"}]}
{"molecule": "R26A (RTGYDNREIVMKYIHYKLSQAGYEW)", "values": [{"measurement": "effect of alanine mutation on the inhibitory action of BH4-Bcl-2 on IICR", "setting": "IP3R", "result": "largest effect on the inhibitory action"}]}
{"molecule": "NVYTEIKCNSLLPLDDIVRV [IDP]", "values": [{"measurement": "effect of IDP on BH4-Bcl-2-mediated protection against STS", "setting": "C6 glioma cells [2]; IDP co-loaded with BH4-Bcl-2, STS 2 μM", "result": "completely suppressed"}, {"measurement": "effect of IDP on the protection by BH4-Bcl-Xl against STS", "setting": "C6 glioma cells [2]; IDP co-loaded with BH4-Bcl-Xl, STS 2 μM", "result": "independent of IDP"}]}
{"molecule": "Biotin-RTGYDNREIVMKYIHYKLSQRGYEW", "note": "[Biotin-BH4-Bcl-2]", "values": [{"measurement": "binding result", "setting": "[3]", "result": "binds"}, {"measurement": "binding result", "setting": "[4]", "result": "binds"}]}
{"molecule": "Biotin-MSQSNRELVVKFLSYKLSQKGYSW", "note": "[Biotin-BH4-Bcl-Xl D/K]", "values": [{"measurement": "binding result", "setting": "[5]", "result": "binds"}]}
